According to ChEMBL document CHEMBL2417506, “Synthesis and antiprotozoal activity of original porphyrin precursors and derivatives” (Eur J Med Chem, 2013):
The source made the active and inactive calls. No cut-off for these calls is given here.

How the values were obtained:
Leishmania donovani [1] = assay: Antileishmanial activity against promastigote forms of Leishmania donovani MHOM/ET/67/HU3 after 3 days by MTT assay; format: functional, organism-based; conditions: MHOM/ET/67/HU3, 72 h
Method in brief: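 Log-phase promastigotes at 10^6 cells/mL in supplemented M-199. Serial dilutions gave final concentrations of 100 µM to 50 nM, in triplicate. Incubated 3 days at 27 °C, dark, 5% CO2. Viability read by MTT reduction, with Triton X100/HCl lysis and absorbance at 570 nm. IC50 ± SD.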

[2] = Cytotoxicity against Swiss mouse peritoneal macrophages at 20 uM after 5 days by MTT assay; format: cell-based, Peritoneal macrophage cell
Method in brief: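 Thioglycolate-elicited peritoneal macrophages from female Swiss mice, 5 × 10^4/well in RPMI 1640 with 10% FCS, 25 mM Hepes and 2 mM L-glutamine. Washed at 4 h to remove fibroblasts. Drug-containing medium added at 48 h, stopped at day 5. Viability read by MTT.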

[3] = system: Trypanosoma brucei brucei; assay: Trypanocidal activity against Trypanosoma brucei brucei by drug incubation infectivity test; format: functional; conditions: read-out: MEC
Leishmania donovani [4] = assay: Antileishmanial activity against amastigotes forms of Leishmania donovani MHOM/ET/67/HU3 infected in Swiss mouse peritoneal macrophages at 20 uM after 5 days; format: functional, organism-based
Method in brief: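 Peritoneal macrophages from female Swiss mice (18–20 g) infected after 24 h with stationary-phase L. donovani promastigotes at 10 parasites per macrophage. Free promastigotes removed at 18 h, then amastigotes treated. Medium with drug renewed at 48 h, stopped at day 5. Percentage of infected macrophages scored microscopically after Giemsa staining. Run in triplicate.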

Plasmodium berghei [5] = assay: Antimalarial activity against chloroquine-sensitive Plasmodium berghei NK-173 infected in Swiss albino mouse assessed as quantal survival at 51.5 mg/kg, ip administered 4 times per day for 3 days measured on day 7; format: functional, organism-based; parameters: dose 51.5 mg/kg
Method in brief: (§1)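 Female Swiss albino mice (18–20 g) were infected i.v. on day 0 with 10^6 parasitized RBC in 0.2 ml PBS from a donor mouse, in groups of 10. Dosing was i.p. over days 0–3 and stopped if toxicity appeared. Chloroquine control was 100 µmoles/kg. Giemsa tail smears and RBC counts were taken on days 4, 7, 8, 9, 10 and 14. Mice were followed for deaths.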

Plasmodium berghei [6] = assay: Antimalarial activity against chloroquine-sensitive Plasmodium berghei NK-173 infected in Swiss albino mouse assessed as quantal survival at 51.5 mg/kg, ip administered 4 times per day for 3 days measured on day 10; format: functional, organism-based; parameters: dose 51.5 mg/kg; method in brief: as §1
Plasmodium berghei [7] = assay: Antimalarial activity against chloroquine-sensitive Plasmodium berghei NK-173 infected in Swiss albino mouse assessed as reduction parasitemia at 51.5 mg/kg, ip treated […] by Giemsa staining relative to control; format: functional; parameters: scale not given: the % may be the effect or the level left; conditions: route intraperitoneal
Method in brief: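 Four-day Peters test in female Swiss albino mice (18–20 g), groups of 10. Infected i.v. on day 0 with 10^6 parasitized RBC in 0.2 ml PBS, then dosed i.p. on days 0–3, stopped if toxicity appeared. Parasitemia read from Giemsa-stained tail-blood smears and reported as % reduction at day 4.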

Plasmodium berghei [8] = assay: Antimalarial activity against chloroquine-sensitive Plasmodium berghei NK-173 infected in Swiss albino mouse assessed as quantal survival at 51.5 mg/kg, ip administered 4 times per day for 3 days measured on day 14; format: functional, organism-based; parameters: dose 51.5 mg/kg; method in brief: as §1
Plasmodium berghei [9] = assay: Antimalarial activity against chloroquine-sensitive Plasmodium berghei NK-173 infected in Swiss albino mouse assessed as quantal survival at 51.5 mg/kg, ip administered 4 times per day for 3 days measured on day 9; format: functional, organism-based; parameters: dose 51.5 mg/kg; method in brief: as §1
Plasmodium berghei [10] = assay: Antimalarial activity against chloroquine-sensitive Plasmodium berghei NK-173 infected in Swiss albino mouse assessed as host survival at 51.5 mg/kg, ip administered 4 times per day for 3 days measured on day 30; format: functional; conditions: NK-173, ip, route intraperitoneal; method in brief: as §1
Plasmodium berghei [11] = assay: Antimalarial activity against chloroquine-sensitive Plasmodium berghei NK-173 infected in Swiss albino mouse assessed as quantal survival at 51.5 mg/kg, ip administered 4 times per day for 3 days measured on day 8; format: functional, organism-based; parameters: dose 51.5 mg/kg; method in brief: as §1
Mus musculus [12] = assay: Toxicity in chloroquine-sensitive Plasmodium berghei NK-173 infected Swiss albino mouse assessed as mortality at 51.5 mg/kg, ip administered 4 times per day for 3 days measured up to 4 days; format: organism-based; parameters: dose 51.5 mg/kg, route intraperitoneal; conditions: in vivo; method in brief: as §1
Plasmodium falciparum = assay: Antimalarial activity against Plasmodium falciparum 3D7 infected in human O positive erythrocytes assessed as reduction of parasite growth after 24 to 44 hrs by Giemsa staining; format: functional, organism-based
Method in brief: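 Sorbitol-synchronized ring-stage 3D7 parasites in O+ erythrocytes (5% v/v suspension, 0.5% parasitemia) exposed to compounds from DMSO stock for 44 h at 37 °C. Growth measured by pLDH ELISA after freeze-thaw hemolysis and by Giemsa thin smears at 24 and 44 h, counting at least 5000 erythrocytes. Expressed as % reduction against medium-only control.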

Plasmodium berghei [13] = assay: Antimalarial activity against chloroquine-sensitive Plasmodium berghei NK-173 infected in Swiss albino mouse assessed as quantal survival at 100 mg/kg, ip administered 4 times per day for 3 days measured on day 7; format: functional, organism-based; parameters: dose 100 mg/kg; method in brief: as §1
Plasmodium berghei [14] = assay: Antimalarial activity against chloroquine-sensitive Plasmodium berghei NK-173 infected in Swiss albino mouse assessed as quantal survival at 100 mg/kg, ip administered 4 times per day for 3 days measured on day 8; format: functional, organism-based; parameters: dose 100 mg/kg; method in brief: as §1
Mus musculus [15] = assay: Toxicity in chloroquine-sensitive Plasmodium berghei NK-173 infected Swiss albino mouse assessed as mortality at 100 mg/kg, ip administered 4 times per day for 3 days measured up to 4 days; format: organism-based; parameters: dose 100 mg/kg, route intraperitoneal; conditions: in vivo; method in brief: as §1
Plasmodium berghei [16] = assay: Antimalarial activity against chloroquine-sensitive Plasmodium berghei NK-173 infected in Swiss albino mouse assessed as quantal survival at 100 mg/kg, ip administered 4 times per day for 3 days measured on day 10; format: functional, organism-based; parameters: dose 100 mg/kg; method in brief: as §1
Plasmodium berghei [17] = assay: Antimalarial activity against chloroquine-sensitive Plasmodium berghei NK-173 infected in Swiss albino mouse assessed as quantal survival at 100 mg/kg, ip administered 4 times per day for 3 days measured on day 14; format: functional, organism-based; parameters: dose 100 mg/kg; method in brief: as §1
Plasmodium berghei [18] = assay: Antimalarial activity against chloroquine-sensitive Plasmodium berghei NK-173 infected in Swiss albino mouse assessed as host survival at 100 mg/kg, ip administered 4 times per day for 3 days measured on day 30; format: functional; conditions: NK-173, ip, route intraperitoneal; method in brief: as §1

SMILES	IC50 (Leishmania donovani [1])	CC50 at 120 h [2]	minimal effective concentration [3]	Activity (Leishmania donovani [4])	other results
O=C1CCCN1c1c2nc(c(-c3ccccc3)c3ccc([nH]3)c(Br)c3nc(c(-c4ccccc4)c4ccc1[nH]4)C=C3)C=C2	6.37 µM	> 100 µM	6.25 µM	inactive	
CCN(CC)CCCC(C)Nc1ccnc2cc(Cl)ccc12 (centres undefined) [CHLOROQUINE]					Survival (Plasmodium berghei [5]): Active; Survival (Plasmodium berghei [6]): Active; Activity (Plasmodium berghei [7]): 100%; Survival (Plasmodium berghei [8]): Active; Survival (Plasmodium berghei [9]): Active; survival at 51.5 mg/kg (Plasmodium berghei [10]): 100%; Survival (Plasmodium berghei [11]): Active; Activity (Mus musculus [12]): Non-toxic
Brc1c2nc(c(-c3ccccc3)c3ccc([nH]3)c(Br)c3nc(c(-c4ccccc4)c4ccc1[nH]4)C=C3)C=C2	≥ 100 µM	> 100 µM	> 100 µM	inactive	IC50 (Plasmodium falciparum): 0.2 µM
COc1cc(-c2c3nc(cc4ccc([nH]4)c(-c4cc(OC)c(OC)c(OC)c4)c4nc(cc5ccc2[nH]5)C=C4)C=C3)cc(OC)c1OC	≥ 100 µM	> 100 µM	> 100 µM	inactive	IC50 (Plasmodium falciparum): > 20 µM
Clc1cccc(Cl)c1/C(=C1\C=CC=N1)c1ccc[nH]1	5.55 µM	> 100 µM	12.5 µM	inactive	
Fc1c(F)c(F)c(/C(=C2\C=CC=N2)c2ccc[nH]2)c(F)c1F	3.61 µM	> 100 µM	12.5 µM	inactive	
Brc1ccccc1/C(=C1\C=CC=N1)c1ccc[nH]1	5.38 µM	> 100 µM	50 µM	inactive	
O=C1CCCN1c1c2nc(c(-c3ccccc3)c3ccc([nH]3)c(N3CCCC3=O)c3nc(c(-c4ccccc4)c4ccc1[nH]4)C=C3)C=C2	≥ 100 µM	> 100 µM	> 100 µM	inactive	
COC(=O)[C@@H]1CCC(=O)N1c1c2nc(c(-c3cc(OC)c(OC)c(OC)c3)c3ccc(cc4nc(c(-c5cc(OC)c(OC)c(OC)c5)c5ccc1[nH]5)C=C4)[nH]3)C=C2	≥ 100 µM	> 100 µM		inactive	
CCCCCCCCCCCCCCCCOP(=O)([O-])OCC[N+](C)(C)C [MILTEFOSINE]	4.26 µM	15.8 µM			
O=Cc1c2nc(c(-c3cccc(Br)c3)c3ccc(cc4nc(c(-c5cccc(Br)c5)c5ccc1[nH]5)C=C4)[nH]3)C=C2	≥ 100 µM	> 100 µM	> 100 µM	inactive	IC50 (Plasmodium falciparum): > 20 µM
O=C1CC[C@@H](C(=O)O)N1 [PIDOLIC ACID]					Survival (Plasmodium berghei [13]): Active; Survival (Plasmodium berghei [14]): Active; Activity (Mus musculus [15]): Non-toxic; Survival (Plasmodium berghei [16]): inactive; Survival (Plasmodium berghei [17]): inactive; survival at 100 mg/kg (Plasmodium berghei [18]): 0%
C1=C/C(=C(\c2ccccc2)c2ccc[nH]2)N=C1	5.23 µM	> 100 µM	25 µM	inactive	
O=C1CCC(C(O)(c2ccccc2)c2ccccc2)N1c1c2nc(c(-c3ccccc3)c3ccc([nH]3)c(N3C(=O)CCC3C(O)(c3ccccc3)c3ccccc3)c3nc(c(-c4ccccc4)c4ccc1[nH]4)C=C3)C=C2 (centres undefined)	53 µM	> 100 µM	50 µM	inactive	
C1=Cc2nc1cc1ccc([nH]1)c(-c1ccccc1)c1nc(cc3ccc([nH]3)c2-c2ccccc2)C=C1	≥ 100 µM	> 100 µM	> 100 µM	inactive	IC50 (Plasmodium falciparum): > 20 µM
N=C(N)c1ccc(OCCCCCOc2ccc(C(=N)N)cc2)cc1 [PENTAMIDINE]	3.1 µM	26.3 µM	5 µM		
c1ccc(C(c2ccc[nH]2)c2ccc[nH]2)cc1	≥ 100 µM	> 100 µM	> 100 µM	inactive	
COc1cc(C(c2ccc[nH]2)c2ccc[nH]2)cc(OC)c1OC	≥ 100 µM	> 100 µM	100 µM	inactive	
COC(=O)[C@@H]1CCC(=O)N1c1c2nc(c(-c3cc(OC)c(OC)c(OC)c3)c3ccc([nH]3)c(N3C(=O)CC[C@H]3C(=O)OC)c3nc(c(-c4cc(OC)c(OC)c(OC)c4)c4ccc1[nH]4)C=C3)C=C2	≥ 100 µM	> 100 µM	100 µM	inactive	
COc1cc(/C(=C2\C=CC=N2)c2ccc[nH]2)cc(OC)c1OC	4.71 µM	> 100 µM	25 µM	inactive	
O=Cc1c2nc(c(-c3ccccc3)c3ccc(cc4nc(c(-c5ccccc5)c5ccc1[nH]5)C=C4)[nH]3)C=C2	≥ 100 µM	> 100 µM	> 100 µM	inactive	IC50 (Plasmodium falciparum): > 20 µM
Fc1c(F)c(F)c(C(c2ccc[nH]2)c2ccc[nH]2)c(F)c1F	44.1 µM	> 100 µM	> 100 µM	inactive	
Brc1ccccc1C(c1ccc[nH]1)c1ccc[nH]1	44.7 µM	> 100 µM	> 100 µM	inactive	
